Results on 14 compounds are retold here after ChEMBL document CHEMBL4359835, “Design, Synthesis, and Anti-RNA Virus Activity of 6'-Fluorinated-Aristeromycin Analogues” (J Med Chem, 2019).

A word on the CC50: it is the concentration that lowers cell viability or growth by half. What is called IC50 is the concentration that gives 50% inhibition. By EC50 is commonly meant the concentration at which the effect is half-maximal. As a reminder, the logP is a log measure of how a compound divides between an organic and an aqueous phase.

In data set [1] the test system is Vero. As to the kind of experiment: Cytotoxicity against African green monkey Vero cells assessed as reduction in cell viability measured after 96 hrs by MTS assay. The settings on record: chlorocebus sabaeus. In kind it is cell-based. In a few lines: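 Uninfected Vero CCL81 cells (5000/well) were treated for 96 h in parallel with ZIKV CPE assays. Eight concentrations, quadruplicate; CC50 by nonlinear regression.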
On the technique in general: Formazan colour is commonly taken as a measure of viable cells.

The subject of data set [2] is Vero. Kind of data set: Cytotoxicity against African green monkey Vero cells assessed as reduction in cell viability measured after 72 hrs by MTS assay. In kind it is cell-based. The note with it: chlorocebus sabaeus. In a few lines: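 Uninfected Vero cells (20 000/well) were incubated with compound for 72 h, alongside MERS-CoV assays. Viability by MTS for 2–2.5 h, formaldehyde fixation, then A495 relative to untreated controls. Eight concentrations, quadruplicate; CC50 from nonlinear regression.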

In another data set the target is Adenosylhomocysteinase (Homo sapiens, UniProt P23526). Kind of data set: Inhibition of human placental SAH hydrolase expressed in Escherichia coli JM109 using SAH as substrate preincubated for 10 mins followed by SAH addition and measured after 20 mins by […] reagent-based spectrophotometric method.
Chain of Adenosylhomocysteinase (P23526 whole entry): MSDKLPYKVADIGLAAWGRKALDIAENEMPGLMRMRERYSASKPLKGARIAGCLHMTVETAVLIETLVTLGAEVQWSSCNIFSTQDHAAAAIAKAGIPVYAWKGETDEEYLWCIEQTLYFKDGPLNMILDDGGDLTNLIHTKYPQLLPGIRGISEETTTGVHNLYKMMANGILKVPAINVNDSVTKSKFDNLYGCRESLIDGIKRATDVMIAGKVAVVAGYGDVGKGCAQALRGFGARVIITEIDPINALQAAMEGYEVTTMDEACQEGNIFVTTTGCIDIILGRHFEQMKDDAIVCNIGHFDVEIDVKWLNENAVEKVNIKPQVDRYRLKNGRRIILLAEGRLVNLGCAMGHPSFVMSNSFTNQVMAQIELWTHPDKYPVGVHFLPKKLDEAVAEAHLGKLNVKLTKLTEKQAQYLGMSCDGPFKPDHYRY
The next data set has as its system Vero C1008. As to the kind of experiment: (§1) Cytotoxicity against African green monkey Vero E6 cells assessed as reduction in cell viability measured after 72 hrs by MTS assay. In kind it is cell-based. The note with it: chlorocebus sabaeus, vero c1008, 72 h. In a few lines:
(§2)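 Uninfected Vero E6 cells (10 000/well) were exposed to compound for 72 h, in parallel with SARS-CoV CPE assays. Eight concentrations in quadruplicate; CC50 by nonlinear regression.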

Data set [3] can be described thus: […] CHIKV LS3 infected in African green monkey Vero E6 cells assessed as reduction in virus-induced cytopathic effect measured after 96 hrs post-infection by MTS assay. The settings on record: Chikungunya virus, LS3, Vero C1008, 96 h. On the technique in general: Protection from cytopathic effect is a common read-out in antiviral testing.
The nature of data set [4]: […]. The arrangement: species or system SARS coronavirus Frankfurt 1. The note with it: Severe acute respiratory syndrome-related coronavirus, Vero C1008, 72 h.
Data set [5] in a line: […]. The note with it: Middle East respiratory syndrome-related coronavirus, EMC/2012, Vero, 72 h. In kind it is cell-based.
For a further data set, the system named is SARS-CoV. As to the kind of experiment: Antiviral activity against SARS-CoV Frankfurt1 infected in African green monkey Vero E6 cells assessed as log reduction in viral titre at >0.3 uM measured at 48 hrs post infection by plaque assay. In kind it is functional, Severe acute respiratory syndrome-related coronavirus, Frankfurt 1, Vero C1008.
Data set [6] is described as follows: as §1. In kind it is cell-based, Vero C1008. The settings on record: chlorocebus sabaeus, Vero E6 cells (Vero C1008). In a few lines:
as §2

For the next data set, the system named is Zika virus. As to the kind of experiment: Antiviral activity against ZIKV SL0612 infected in African green monkey Vero cells assessed as log reduction in viral titre up to 1.5 uM measured at 48 hrs post infection by plaque assay. In kind it is functional. In a few lines: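 Vero E6 cells (7.5 × 10^4/well) adhered overnight in DMEM/8% FCS. ZIKV infection was at MOI 1 for 2 h at 37 °C in EMEM/2% FCS with compound (0–1.5 μM), followed by washing and 48 h in compound-containing medium. Supernatant titre was read by plaque assay on Vero CCL81. Duplicates in two independent experiments (n = 4).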

Data set [7] in a line: Selectivity index, ratio of CC50 for African green monkey Vero cells to EC50 for inhibition of RNA-dependent RNA polymerase in MERS-CoV EMC/2012 infected in African green monkey Vero cells assessed as reduction in virus-induced cytopathic effect. The settings on record: read-out: Ratio CC50/EC50. In kind it is toxicity.
Data set [8] can be described thus: Selectivity index, ratio of CC50 for African green monkey Vero E6 cells to EC50 for inhibition of RNA-dependent RNA polymerase in CHIKV LS3 infected in African green monkey Vero E6 cells assessed as reduction in virus-induced cytopathic effect. In kind it is toxicity, Vero C1008. The settings on record: read-out: Ratio CC50/EC50. The method, boiled down:
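Vero E6 cells (5000/well) were infected with CHIKV at MOI 0.005 in EMEM/25 mM HEPES/2% FCS containing compound. CPE was read by MTS at 96 hpi (A495, relative to uninfected). Uninfected cells were tested in parallel for CC50. Eight concentrations, quadruplicate; EC50 and CC50 by nonlinear regression; SI = CC50/EC50.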

Data set [9] relates to Middle East respiratory syndrome-related coronavirus. Kind of data set: Antiviral activity against MERS-CoV EMC/2012 infected in African green monkey Vero cells assessed as log reduction in virus titre at >0.3 uM measured after 48 hrs viral infection by plaque assay. In kind it is functional.
A short description of data set [10]: Partition coefficient, log P of the compound in liquid/aqueous phase by pH-metric method. In kind it is physicochemical. The note with it: octanol/water.
Data set [11] in a line: Selectivity index, ratio of CC50 for African green monkey Vero E6 cells to EC50 for inhibition of RNA-dependent RNA polymerase in SARS-CoV Frankfurt1 infected in African green monkey Vero E6 cells assessed as reduction in virus-induced cytopathic effect. In kind it is toxicity, Vero C1008. The note with it: read-out: Ratio CC50/EC50.
The next data set concerns Chikungunya virus. As to the kind of experiment: Antiviral activity against CHIKV LS3 infected in African green monkey Vero E6 cells assessed as log reduction in viral titer measured after 30 hrs post infection by plaque assay. In kind it is functional, Vero C1008.
The nature of data set [12]: Selectivity index, ratio of CC50 for African green monkey Vero cells to EC50 for inhibition of RNA-dependent RNA polymerase in ZIKV SL0612 infected in African green monkey Vero cells assessed as reduction in virus-induced cytopathic effect. The note with it: read-out: Ratio CC50/EC50. In kind it is toxicity. In a few lines: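 Vero CCL81 cells (5000/well) received ZIKV at MOI 0.05 in compound-containing infection medium. MTS was read at 96 hpi (A495, relative to uninfected), with uninfected cells run in parallel for CC50. Eight concentrations, quadruplicate; nonlinear regression; SI = CC50/EC50.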

As to `Nc1ccn([C@H]2[C@H](O)[C@H](O)[C@@H](CO)C2(F)F)c(=O)n1`, the CC50 in the data set on Vero [1] was over 100 µM; with Vero [2] it was over 50 µM; in the data set with Vero C1008, over 100 µM. In addition, the IC50 against Adenosylhomocysteinase was over 100 µM. For the same compound, the EC50 in data set [3] was over 100 µM; in data set [4] it was over 100 µM; in [5], over 50 µM.
With `Nc1ncnc2c1ncn2[C@H]1[C@H](O)[C@H](O)[C@@H](CO)C1(F)F`, the CC50 with Vero [1] was over 2.5 µM; in the data set on Vero [2] it was 3.2 µM. Further, the FC is recorded as 1.5 with SARS-CoV, 1 in the data set with Zika virus, 2.5 in data set [9] and over 2 in the data set on Chikungunya virus. This compound also came in with an IC50 on Adenosylhomocysteinase of 1.06 µM. Besides, the CC50 at 72 h in data set [6] lay in the range of 1.25 to 5.9 µM. The EC50 in data set [3] is 0.13 µM; in data set [4] it was 0.5 µM; in [5] it was 0.2 µM. Also, the selectivity ratio is 16 in data set [7], over 9.6 in data set [8], 11.8 in [11] and over 9.6 in [12]. Besides, the logP in data set [10] turned out to be 0.02.
Take `Nc1ncnc2c1ncn2[C@H]1[C@H](O)[C@H](O)[C@@H](CO)[C@@H]1F`: the EC50 in data set [3] is 0.53 µM.
Turning to `Nc1ncnc2c1ncn2[C@@H]1C[C@H](CO)[C@@H](O)[C@H]1O` [ARISTEROMYCIN], the CC50 came to 2.4 µM with Vero [1] and 2 µM in the data set with Vero [2]. For the same compound, the CC50 at 72 h in data set [6] was 2.4 to 6.3 µM. Moreover, the EC50 was 0.8 µM in data set [3], over 50 µM in data set [4] and over 50 µM in [5].
With `CC(C)OC(=O)[C@H](C)N[P@](=O)(OC[C@@H]1[C@@H](O)[C@@H](O)[C@H](n2ccc(=O)[nH]c2=O)[C@@H]1F)Oc1ccccc1`, the half-maximal cytotoxic concentration (CC50) is over 100 µM with Vero [1], over 50 µM in the data set with Vero [2] and over 100 µM in the data set with Vero C1008. On Adenosylhomocysteinase, this compound showed an IC50 of over 100 µM. For the same compound, the figures for the EC50 in data set [3], in data set [4] and in data set [5] were over 100 µM, over 100 µM and over 50 µM, respectively.
As for `CC(C)OC(=O)[C@H](C)N[P@](=O)(OC[C@@H]1[C@@H](O)[C@@H](O)[C@H](n2cnc3c(N)ncnc32)C1(F)F)Oc1ccccc1`, the values for the CC50 with Vero [1] and in the data set on Vero [2] were over 25 µM and over 50 µM, respectively. For the same compound, the IC50 against Adenosylhomocysteinase was over 100 µM. In addition, the CC50 at 72 h in data set [6] is 12.5 to 25 µM. Also, the EC50 in data set [3] is 1.95 µM; in [4], 6.8 µM; in data set [5], 9.3 µM. Further, the selectivity ratio is over 6.4 in data set [8], over 3.7 in data set [11] and over 14.3 in [12].
For `O=c1ccn([C@H]2[C@H](O)[C@H](O)[C@@H](CO)[C@@H]2F)c(=O)[nH]1`, the CC50 with Vero [1] and in the data set on Vero [2] was over 100 µM in each case. The compound further displayed an IC50 against Adenosylhomocysteinase of over 100 µM. For the same compound, the EC50 in [3], in data set [4] and in data set [5] was over 100 µM throughout.
For `Nc1ccn([C@H]2[C@H](O)[C@H](O)[C@@H](CO)[C@H]2F)c(=O)n1`, the CC50 in the data set with Vero [1], with Vero [2] and in the data set with Vero C1008 was over 100 µM throughout. On Adenosylhomocysteinase, this compound had a half-inhibitory concentration (IC50) of over 100 µM. Moreover, the EC50 in data set [3], in data set [4] and in data set [5] was over 100 µM in each case.
`O=c1ccn([C@H]2[C@H](O)[C@H](O)[C@@H](CO)[C@H]2F)c(=O)[nH]1` yielded an IC50 against Adenosylhomocysteinase of over 100 µM. Moreover, in the data set on Vero C1008, the CC50 is over 100 µM. In addition, the EC50 in [3], in data set [4] and in data set [5] was over 100 µM in each case.
Regarding `O=c1ccn([C@H]2[C@H](O)[C@H](O)[C@@H](CO)C2(F)F)c(=O)[nH]1`, the figures for the CC50 in the data set on Vero [1], with Vero [2] and in the data set with Vero C1008 were over 100 µM, over 50 µM and over 100 µM, respectively. Further, the IC50 at Adenosylhomocysteinase is over 100 µM. Also, the results for the concentration for a half-maximal effect (EC50) in data set [3], in data set [4] and in data set [5] were over 100 µM, over 100 µM and over 50 µM, respectively.
Consider `Nc1ncnc2c1ncn2[C@H]1[C@H](O)[C@H](O)[C@@H](CO)[C@H]1F`, for which the CC50 in the data set with Vero [2] is 0.6 µM. Besides, the CC50 at 72 h in data set [6] is over 100 µM. The EC50 is over 100 µM in data set [3] and 0.2 µM in data set [5].
On to `CNc1ncnc2c1ncn2[C@H]1[C@H](O)[C@H](O)[C@@H](CO)C1(F)F`, for which the CC50 with Vero [1] is over 100 µM; in the data set on Vero [2], 12.5 µM; with Vero C1008, over 100 µM. Besides, it took 0.76 µM to reach half-maximal inhibition against Adenosylhomocysteinase (IC50). In addition, the figures for the EC50 in data set [3], in data set [4] and in data set [5] were over 100 µM, over 100 µM and over 50 µM, respectively.
Regarding `CC(C)OC(=O)[C@H](C)N[P@](=O)(OC[C@@H]1[C@@H](O)[C@@H](O)[C@H](n2ccc(=O)[nH]c2=O)C1(F)F)Oc1ccccc1`, the CC50 in the data set with Vero [1] was over 100 µM; in the data set with Vero [2], over 50 µM; in the data set on Vero C1008 it was over 100 µM. On Adenosylhomocysteinase, this compound came in with an IC50 of over 100 µM. The EC50 in data set [3] is over 100 µM; in data set [4], over 100 µM; in [5], over 50 µM.
For the compound `CNc1ncnc2c1ncn2[C@H]1[C@H](O)[C@H](O)[C@@H](CO)[C@H]1F`, the CC50 is over 100 µM with Vero [1], over 50 µM in the data set with Vero [2] and over 100 µM in the data set with Vero C1008. Moreover, the 50% inhibitory concentration (IC50) at Adenosylhomocysteinase was 4.39 µM. Further, the EC50 is over 100 µM in data set [3], over 100 µM in data set [4] and over 50 µM in [5].
